Laboratory results taken from ChEMBL document CHEMBL1949493, “Discovery of s-nitrosoglutathione reductase inhibitors: potential agents for the treatment of asthma and other inflammatory diseases” (ACS Med Chem Lett, 2011).
Blank lines part the entries; values can stand above or below the compound they belong to. Activity calls are given as the source filed them. The rule behind the calls is not given here.

Assays:
[1] = Inhibition of S-nitrosoglutathione reductase expressed in Escherichia coli using GSNO as substrate measured for 3 mins by spectrophotometry
[2] = Oral bioavailability in BALB/c mouse at 10 mg/kg; assay type: ADME, organism-based; settings: in vivo
[3] = Plasma clearance in BALB/c mouse at 2 mg/kg, iv; assay type: ADME, organism-based; design: dose 2 mg/kg, route intravenous
Mus musculus [4] = assay: Antiasthmatic activity in ovalbumin-sensitized BALB/c mouse assessed as inhibition of ovalbumin-induced easonophil infiltration into lungs at 0.0005 to 30 mg/kg, iv administered from 30 mins to 72 hrs prior to assesment by light microscopy; assay type: functional, organism-based
In short: (§1)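 Ovalbumin-induced asthma model in mice, dosed by single IV administration. Read-out was eosinophil infiltration into the lungs.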

Mus musculus [5] = assay: Antiinflammatory activity in C57B1/6 mouse IBD model assessed as inhibition of DSS-induced inflammatory response at 1 mg/kg, iv or po administered for 10 days from 2 days prior to and up to 2 days post DSS-challenge; assay type: functional, organism-based; design: dose 1 mg/kg
In short: (§2)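 Mouse model of DSS-induced IBD. Dosing was oral or IV at 1 and 10 mg/kg/day for 10 days.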

Mus musculus [6] = assay: Antiinflammatory activity in C57B1/6 mouse IBD model assessed as inhibition of DSS-induced inflammatory response at 10 mg/kg, iv or po administered for 10 days from 2 days prior to and up to 2 days post DSS-challenge; assay type: functional, organism-based; design: dose 10 mg/kg; in short: as §2
Rattus norvegicus = species on record: Rattus norvegicus; assay: Antihypertensive activity in rat DAHL/S model assessed as reduction in high dietary salt-induced hypertension
Mus musculus [7] = assay: Antiasthmatic activity in C57B1/6 mouse COPD model assessed as inhibition of porcine pancreatic elastase-induced emphysema at 0.1 to 10 mg/kg, po after 7 to 14 days by light microscopy; assay type: functional, organism-based
Mus musculus [8] = assay: Antiasthmatic activity in ovalbumin-sensitized BALB/c mouse assessed as inhibition of methacholine-induced bronchoconstriction at 0.0005 to 30 mg/kg, iv administered from 30 mins to 48 hrs prior to assessment by whole body plethysmography
[9] = Toxicity in iv dosed CD-1 mouse administered qd for 4 days measured on day 5; assay type: organism-based; settings: in vivo
In short: (§3)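 Read-out was the no observable adverse effect level (NOAEL) in mg/kg/day.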

Salmonella typhimurium = assay: Mutagenic activity in Salmonella Typhimurium; assay type: toxicity, organism-based; settings: salmonella enterica subsp. enterica serovar typhimurium
Homo sapiens = species on record: Homo sapiens; assay: Inhibition of human recombinant delta2 opioid receptor at 10 uM by radioligand displacement assay
In short: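 Off-target screen measuring percent inhibition of receptor radioligand binding, with test compound at 10 μM.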

[10] = biological target: Voltage-gated inwardly rectifying potassium channel KCNH2 (Homo sapiens, UniProt Q12809); assay: Inhibition of human ERG
Mus musculus [11] = assay: Antiasthmatic activity in ovalbumin-sensitized iv dosed BALB/c mouse assessed as inhibition of methacholine-induced bronchoconstriction administered from 30 mins to 48 hrs prior to metacholine-challenge by whole body plethysmography; assay type: functional, organism-based
Mus musculus [12] = assay: Antiasthmatic activity in ovalbumin-sensitized BALB/c mouse assessed as inhibition of methacholine-induced bronchoconstriction at >/= 0.01 mg/kg, iv administered from 30 mins to 48 hrs prior to metacholine-challenge by whole body plethysmography; assay type: functional, organism-based; design: dose 0.01 mg/kg
[13] = Toxicity in po dosed CD-1 mouse administered qd for 4 days measured on day 5; assay type: organism-based; settings: in vivo; in short: as §3
Mus musculus [14] = assay: Antiasthmatic activity in ovalbumin-sensitized BALB/c mouse assessed as inhibition of ovalbumin-induced easonophil infiltration in lungs at >/= 0.0005 mg/kg, iv administered from 30 mins to 72 hrs prior to assessment by light microscopy; assay type: functional, organism-based; design: dose 0.0005 mg/kg; in short: as §1
Mus musculus [15] = assay: Antiasthmatic activity in ovalbumin-sensitized BALB/c mouse assessed as inhibition of methacholine-induced bronchoconstriction at >/= 0.01 mg/kg, iv administered prior to metacholine-challenge by whole body plethysmography; assay type: functional, organism-based; design: dose 0.01 mg/kg; settings: TDE = time-dependent effect

Chain of Voltage-gated inwardly rectifying potassium channel KCNH2 (Q12809 whole entry): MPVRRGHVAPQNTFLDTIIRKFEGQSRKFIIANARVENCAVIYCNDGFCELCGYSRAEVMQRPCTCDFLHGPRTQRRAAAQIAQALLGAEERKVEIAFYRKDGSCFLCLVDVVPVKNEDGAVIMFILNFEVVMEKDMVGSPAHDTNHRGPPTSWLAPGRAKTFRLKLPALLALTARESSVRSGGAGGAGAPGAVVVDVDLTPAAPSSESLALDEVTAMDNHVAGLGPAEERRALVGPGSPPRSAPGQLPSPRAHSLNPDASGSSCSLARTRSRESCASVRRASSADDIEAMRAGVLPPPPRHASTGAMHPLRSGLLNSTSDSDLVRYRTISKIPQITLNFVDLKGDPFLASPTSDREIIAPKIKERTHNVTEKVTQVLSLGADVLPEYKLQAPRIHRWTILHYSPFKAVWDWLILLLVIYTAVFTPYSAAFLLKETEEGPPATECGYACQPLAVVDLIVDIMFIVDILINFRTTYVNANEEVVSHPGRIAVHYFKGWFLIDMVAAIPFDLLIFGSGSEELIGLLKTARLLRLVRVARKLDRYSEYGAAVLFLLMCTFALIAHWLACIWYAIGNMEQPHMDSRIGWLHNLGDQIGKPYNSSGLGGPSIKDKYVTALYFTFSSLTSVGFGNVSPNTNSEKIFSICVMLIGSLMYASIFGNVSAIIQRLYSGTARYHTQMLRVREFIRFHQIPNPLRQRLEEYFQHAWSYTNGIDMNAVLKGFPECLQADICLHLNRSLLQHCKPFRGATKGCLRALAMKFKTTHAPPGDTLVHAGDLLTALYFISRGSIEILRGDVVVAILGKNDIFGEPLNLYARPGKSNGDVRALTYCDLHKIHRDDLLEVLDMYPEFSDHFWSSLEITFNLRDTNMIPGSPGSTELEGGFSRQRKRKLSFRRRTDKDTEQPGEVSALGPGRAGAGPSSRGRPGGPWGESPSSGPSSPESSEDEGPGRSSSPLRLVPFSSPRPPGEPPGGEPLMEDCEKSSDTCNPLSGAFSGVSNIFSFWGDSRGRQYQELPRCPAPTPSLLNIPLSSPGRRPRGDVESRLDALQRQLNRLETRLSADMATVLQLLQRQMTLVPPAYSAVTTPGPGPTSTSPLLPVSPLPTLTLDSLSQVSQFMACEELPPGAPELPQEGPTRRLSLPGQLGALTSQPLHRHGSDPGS

Structure (SMILES): Cc1cc(C(N)=O)ccc1-n1c(CCC(=O)O)ccc1-c1ccc(F)cc1
IC50 [1]: 500 nM

Structure (SMILES): Oc1ccc(-n2c(CCc3nnn[nH]3)ccc2-c2ccc(Br)cc2)cc1
IC50 [1]: 450 nM

Structure (SMILES): Oc1ccc(-n2c(CCc3nnn[nH]3)ccc2-c2ccc(-n3ccnc3)cc2)cc1
IC50 [1]: 300 nM

Structure (SMILES): Cc1cc(C(N)=O)ccc1-n1c(CCC(=O)O)ccc1-c1ccc(C(F)(F)F)cc1
IC50 [1]: 3990 nM

Structure (SMILES): COc1ccc(-c2ccc(Cc3nnn[nH]3)n2-c2ccc(C(N)=O)cc2C)cc1
IC50 [1]: 2910 nM

Structure (SMILES): NC(=O)c1ccc(-n2c(CCC(=O)O)ccc2-c2ccccc2)cc1
bioavailability [2]: 86.5% | clearance [3]: 8.9 mL/min/kg | IC50 [1]: 570 nM

Structure (SMILES): Cc1cc(C(N)=O)ccc1-n1c(CCC(=O)O)ccc1-c1ccc(Cl)cc1N(C)C
IC50 [1]: 350 nM

Structure (SMILES): COc1ccc(-c2ccc(CCC(=O)O)n2-c2ccc(C(N)=O)cc2C(F)(F)F)cc1
IC50 [1]: 450 nM

Structure (SMILES): Cc1cc(C(N)=O)ccc1-n1c(Cc2nnn[nH]2)ccc1-c1ccc(Br)cc1
IC50 [1]: 560 nM

Structure (SMILES): Oc1ccc(-n2c(Cc3nnn[nH]3)ccc2-c2ccc(Br)cc2)cc1
IC50 [1]: 4350 nM

Structure (SMILES): Cc1cc(C(N)=O)ccc1-n1c(CCC(=O)O)ccc1-c1ccc(C#N)cc1
bioavailability [2]: 16.3% | clearance [3]: 25.5 mL/min/kg | IC50 [1]: 563 nM

Structure (SMILES): Cc1cc(C(N)=O)ccc1-n1c(CCC(=O)O)ccc1-c1ccc(Cl)cc1C(F)(F)F
IC50 [1]: 330 nM

Structure (SMILES): COc1ccc(-c2ccc(CCC(=O)O)n2-c2ccc(C(N)=O)cc2F)cc1
IC50 [1]: 240 nM

Structure (SMILES): COc1ccc(-c2ccc(CCc3nnn[nH]3)n2-c2ccc(C(N)=O)cc2C)cc1
IC50 [1]: 1530 nM

Structure (SMILES): Cc1cc(C(N)=O)ccc1-n1c(CCC(=O)O)ccc1-c1ccccc1
bioavailability [2]: 46.8% | clearance [3]: 11.8 mL/min/kg | IC50 [1]: 360 nM

Structure (SMILES): Cc1cc(C(N)=O)ccc1-n1c(CCC(=O)O)ccc1-c1ccc(C(N)=O)cc1
IC50 [1]: 3920 nM

Structure (SMILES): COc1ccc(-c2ccc(CCC(=O)O)n2-c2ccc(C(N)=O)cc2)cc1
IC50 [1]: 460 nM

Structure (SMILES): Cc1cc(C(N)=O)ccc1-n1c(CCC(=O)O)ccc1-c1ccc(Cl)cc1NC=O
IC50 [1]: 580 nM

Compounds with a lower IC50 [1], results first:

IC50 [1]: 210 nM
Structure (SMILES): COc1ccc(-c2ccc(CCC(=O)O)n2-c2ccc(C(N)=O)cc2C)cc1
Activity (Mus musculus [4]): Active | Activity (Mus musculus [5]): Active | Activity (Mus musculus [6]): Active | Activity (Rattus norvegicus): Active | Activity (Mus musculus [7]): Active | Activity (Mus musculus [8]): Active | NOAEL at 96 h [9]: 50 mg/kg

IC50 [1]: 200 nM
Structure (SMILES): COc1ccc(-c2ccc(CCC(=O)O)n2-c2ccc(C(N)=O)cc2C)c(Cl)c1

IC50 [1]: 190 nM
Structure (SMILES): COc1ccc(-c2ccc(CCC(=O)O)n2-c2ccc(C(N)=O)cc2Cl)cc1

IC50 [1]: 190 nM
Structure (SMILES): Cc1cc(C(N)=O)ccc1-n1c(CCc2nnn[nH]2)ccc1-c1ccc(Br)cc1

IC50 [1]: 170 nM
Structure (SMILES): CCOc1cc(Cl)ccc1-c1ccc(CCC(=O)O)n1-c1ccc(C(N)=O)cc1C

IC50 [1]: 160 nM
Structure (SMILES): Cc1cc(C(N)=O)ccc1-n1c(CCC(=O)O)ccc1-c1ccc(Cl)cc1C(N)=O

bioavailability [2]: 18% | clearance [3]: 21.4 mL/min/kg | IC50 [1]: 160 nM
Structure (SMILES): Cc1cc(C(N)=O)ccc1-n1c(CCC(=O)O)ccc1-c1ccc(Br)cc1
Activity (Mus musculus [4]): Active | Activity (Mus musculus [5]): Active | Activity (Mus musculus [6]): Active | Activity (Rattus norvegicus): Active | Activity (Mus musculus [7]): Active | Activity (Mus musculus [8]): Active | NOAEL at 96 h [9]: 50 mg/kg

IC50 [1]: 160 nM
Structure (SMILES): Cc1cc(C(N)=O)ccc1-n1c(CCC(=O)O)ccc1-c1ccc(Cl)cc1Cl

IC50 [1]: 160 nM
Structure (SMILES): Cc1cc(C(N)=O)ccc1-n1c(CCC(=O)O)ccc1-c1ccc(O)cc1

IC50 [1]: 120 nM
Structure (SMILES): Cc1cc(C(N)=O)ccc1-n1c(CCC(=O)O)ccc1-c1ccc(Cl)cc1F

bioavailability [2]: 20.7% | clearance [3]: 16 mL/min/kg | IC50 [1]: 120 nM
Structure (SMILES): Cc1cc(C(N)=O)ccc1-n1c(CCC(=O)O)ccc1-c1ccc(Cl)cc1

IC50 [1]: 110 nM
Structure (SMILES): CCCOc1cc(Cl)ccc1-c1ccc(CCC(=O)O)n1-c1ccc(C(N)=O)cc1C

bioavailability [2]: 21.8% | clearance [3]: 22.4 mL/min/kg | IC50 [1]: 96 nM
Structure (SMILES): COc1cc(Br)ccc1-c1ccc(CCC(=O)O)n1-c1ccc(C(N)=O)cc1C

bioavailability [2]: 22.4% | clearance [3]: 20.2 mL/min/kg | IC50 [1]: 56 nM
Structure (SMILES): COc1cc(Cl)ccc1-c1ccc(CCC(=O)O)n1-c1ccc(C(N)=O)cc1C
Activity (Mus musculus [4]): Active | Activity (Mus musculus [5]): Active | Activity (Mus musculus [6]): Active | Activity (Rattus norvegicus): Active | Activity (Mus musculus [7]): Active | Activity (Mus musculus [8]): Active

bioavailability [2]: 2.72% | clearance [3]: 33.4 mL/min/kg | IC50 [1]: 55 nM
Structure (SMILES): Cc1cc(C(N)=O)ccc1-n1c(CCC(=O)O)ccc1-c1ccc(Cl)cc1O
Activity (Mus musculus [4]): Active | Activity (Mus musculus [5]): Active | Activity (Mus musculus [6]): Active | Activity (Rattus norvegicus): Active | Activity (Mus musculus [7]): Active | Activity (Mus musculus [8]): Active

inhibition (Homo sapiens): 66% | IC50 [1]: 20 nM
Structure (SMILES): Cc1cc(C(N)=O)ccc1-n1c(CCC(=O)O)ccc1-c1ccc(-n2ccnc2)cc1 [N6022]
Activity (Salmonella typhimurium): Non-toxic | INH [10]: > 100 µM | Activity (Mus musculus [11]): Dose-dependent effect | Activity (Mus musculus [5]): Active | Activity (Mus musculus [12]): Active | Activity (Mus musculus [6]): Active | NOAEL at 96 h [13]: 100 mg/kg | Activity (Mus musculus [14]): Active | Activity (Mus musculus [15]): tde | NOAEL at 96 h [9]: 30 mg/kg

IC50 [1]: 18 nM
Structure (SMILES): Oc1ccc(-n2c(Cc3nnn[nH]3)ccc2-c2ccc(-n3ccnc3)cc2)cc1
